Measurements published in ChEMBL document CHEMBL1143246, “Design and synthesis of bicyclic pyrimidinones as potent and orally bioavailable HIV-1 integrase inhibitors” (J Med Chem, 2008).

Assays:
[1] = test system: Human immunodeficiency virus 1; experiment: Antiviral activity against HIV1 in human MT4 cell assessed as inhibition of virus spread in presence of 10% fetal bovine serum; type: functional; details: Human immunodeficiency virus 1, MT4; read-out: CIC95
Method in brief: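 Spread of HIV-1 infection in MT-4 human T-lymphoid cell culture with 10% fetal bovine serum; CIC95 is the concentration inhibiting spread by ≥95%; mean of at least three independent experiments.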

[2] = test system: Human immunodeficiency virus 1; experiment: Antiviral activity against HIV1 in human MT4 cell assessed as inhibition of virus spread in presence of 50% normal human serum; type: functional; details: Human immunodeficiency virus 1, MT4; read-out: CIC95
Method in brief: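 Spread of HIV-1 infection in MT-4 human T-lymphoid cell culture with 50% normal human serum; CIC95 is the concentration inhibiting spread by ≥95%; mean of at least three independent experiments.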

[3] = Protein binding in rat plasma; type: ADME, cell-free; details: read-out: PPB (converted)
Method in brief: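 Plasma protein binding was measured by ultrafiltration after a 1 h incubation of compound in plasma at 37 °C.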

[4] = Protein binding in dog plasma; type: ADME, cell-free, Canis lupus familiaris; details: read-out: PPB (converted)
Method in brief: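 Plasma protein binding measured by ultrafiltration after incubation at 37 °C for 1 h.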

Liver microsomes [5] = experiment: Metabolic stability in rat liver microsomes in presence of NADPH and UDPGA; type: ADME, Microsome
Method in brief: (§1)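 Multiple time points over 1 h: compound 1 µM with liver microsomes 1 mg/mL, in the presence of both UDPGA and NADPH; degradation followed by LC/MS/MS.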

Liver = experiment: Metabolic stability in dog liver microsomes in presence of NADPH and UDPGA; type: ADME, Canis lupus familiaris, Microsome; method in brief: as §1
Canis familiaris [6] = experiment: Oral bioavailability in dog at 2 mg/kg; type: ADME, organism-based, Canis lupus familiaris; details: in vivo
Method in brief: (§2)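 In vivo PK: iv dosing in DMSO/PEG400/H₂O mixtures, oral dosing as methylcellulose suspension. Half-life was taken after iv dosing; AUC and Cmax after po dosing.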

[7] = Oral bioavailability in rat at 10 mg/kg; type: ADME, organism-based; details: in vivo; method in brief: as §2
[8] = Oral bioavailability in rhesus monkey at 10 mg/kg; type: ADME, organism-based, Macaca mulatta; details: in vivo
[9] = Plasma clearance in rat at 3 mg/kg, iv or 10 mg/kg, po; type: ADME, organism-based
[10] = Plasma clearance in rhesus monkey at 2 mg/kg, iv or 10 mg/kg, po; type: ADME, organism-based, Macaca mulatta
Method in brief: (§3)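 Rhesus dosed 2 mg/kg iv in DMSO; oral arm 10 mg/kg as 0.5% methylcellulose suspension; plasma clearance and iv half-life.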

[11] = Half life in rat at 3 mg/kg, iv; type: ADME, organism-based; design: dose 3 mg/kg, route intravenous; details: in vivo; method in brief: as §2
[12] = Half life in dog at 1 mg/kg, iv; type: ADME, organism-based, Canis lupus familiaris; design: dose 1 mg/kg, route intravenous; details: in vivo; method in brief: as §2
[13] = Half life in rhesus monkey at 2 mg/kg, iv; type: ADME, organism-based, Macaca mulatta; design: dose 2 mg/kg, route intravenous; details: in vivo; method in brief: as §3
Canis familiaris [14] = experiment: AUC in dog at 2 mg/kg, po; type: ADME, organism-based, Canis lupus familiaris, Plasma; design: dose 2 mg/kg, route oral; details: in vivo; method in brief: as §2
[15] = AUC in rhesus monkey at 10 mg/kg, po; type: ADME, organism-based, Macaca mulatta; design: dose 10 mg/kg, route oral; details: plasma
[16] = Cmax in dog at 4 mg/kg, po; type: ADME, organism-based, Canis lupus familiaris; design: dose 4 mg/kg, route oral; details: in vivo; method in brief: as §2
[17] = Cmax in dog at 2 mg/kg, po; type: ADME, organism-based, Canis lupus familiaris; design: dose 2 mg/kg, route oral; details: in vivo; method in brief: as §2
[18] = Cmax in rhesus monkey at 10 mg/kg, po; type: ADME, organism-based, Macaca mulatta; design: dose 10 mg/kg, route oral; details: in vivo
[19] = Volume of distribution at steady state in rat at 3 mg/kg, iv or 10 mg/kg, po; type: ADME, organism-based; details: in vivo, read-out: Vdss
Method in brief: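 Rats received 3 mg/kg intravenously in DMSO/PEG400/H₂O (20%-60%-20%) and 10 mg/kg orally as a 1% methylcellulose suspension. Volume of distribution was derived from the plasma profiles.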

[20] = target: T1, DNA polymerase alpha catalytic subunit (Homo sapiens, UniProt P09884); experiment: Inhibition of human DNA polymerase alpha
T1 sequence (P09884 whole entry): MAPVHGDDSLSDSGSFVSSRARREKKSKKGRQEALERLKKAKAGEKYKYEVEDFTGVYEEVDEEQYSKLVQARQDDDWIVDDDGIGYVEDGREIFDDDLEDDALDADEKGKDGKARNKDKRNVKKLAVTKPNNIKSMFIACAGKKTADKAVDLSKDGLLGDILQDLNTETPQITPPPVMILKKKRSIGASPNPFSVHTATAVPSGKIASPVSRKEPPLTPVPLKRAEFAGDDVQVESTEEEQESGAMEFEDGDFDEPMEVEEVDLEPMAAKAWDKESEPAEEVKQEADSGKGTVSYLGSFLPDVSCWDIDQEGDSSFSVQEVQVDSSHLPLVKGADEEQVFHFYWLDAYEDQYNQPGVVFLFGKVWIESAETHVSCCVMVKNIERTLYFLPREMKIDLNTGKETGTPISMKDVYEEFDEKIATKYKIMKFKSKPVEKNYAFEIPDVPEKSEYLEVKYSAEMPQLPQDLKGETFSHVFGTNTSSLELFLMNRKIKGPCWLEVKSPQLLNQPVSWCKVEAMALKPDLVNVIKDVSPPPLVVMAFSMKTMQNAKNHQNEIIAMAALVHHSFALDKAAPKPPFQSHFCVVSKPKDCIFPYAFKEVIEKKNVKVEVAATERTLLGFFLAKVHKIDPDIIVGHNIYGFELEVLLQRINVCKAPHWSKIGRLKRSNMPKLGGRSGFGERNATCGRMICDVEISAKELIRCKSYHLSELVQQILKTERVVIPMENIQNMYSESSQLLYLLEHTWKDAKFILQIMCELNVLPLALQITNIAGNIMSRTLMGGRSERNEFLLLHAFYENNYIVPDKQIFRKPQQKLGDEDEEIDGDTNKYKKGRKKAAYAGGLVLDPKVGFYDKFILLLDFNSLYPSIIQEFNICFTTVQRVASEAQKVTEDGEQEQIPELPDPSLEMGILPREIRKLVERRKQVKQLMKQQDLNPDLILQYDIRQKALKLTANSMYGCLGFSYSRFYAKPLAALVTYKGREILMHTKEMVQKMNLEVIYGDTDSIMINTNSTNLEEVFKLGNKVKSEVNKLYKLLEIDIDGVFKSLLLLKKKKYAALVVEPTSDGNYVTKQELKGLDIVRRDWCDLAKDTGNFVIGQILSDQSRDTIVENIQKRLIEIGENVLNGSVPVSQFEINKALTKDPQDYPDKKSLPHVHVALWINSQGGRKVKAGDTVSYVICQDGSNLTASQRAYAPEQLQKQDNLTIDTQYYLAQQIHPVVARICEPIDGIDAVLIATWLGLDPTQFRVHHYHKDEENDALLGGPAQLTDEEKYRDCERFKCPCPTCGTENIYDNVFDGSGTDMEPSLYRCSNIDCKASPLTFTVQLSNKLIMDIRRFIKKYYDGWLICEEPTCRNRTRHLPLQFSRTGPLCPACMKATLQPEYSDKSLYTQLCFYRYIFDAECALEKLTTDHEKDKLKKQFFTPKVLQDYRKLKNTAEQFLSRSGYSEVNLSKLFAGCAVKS

DNA polymerase beta = DNA polymerase beta (Homo sapiens, UniProt P06746); experiment: Inhibition of human DNA polymerase beta
[21] = Inhibition of human DNA polymerase gamma
[22] = Inhibition of HIV-RNase-H; design: species or system Human immunodeficiency virus
[23] = target: Voltage-gated inwardly rectifying potassium channel KCNH2 (Homo sapiens, UniProt Q12809); experiment: Inhibition of human ERG
Voltage-gated inwardly rectifying potassium channel KCNH2, sequence (Q12809 whole entry): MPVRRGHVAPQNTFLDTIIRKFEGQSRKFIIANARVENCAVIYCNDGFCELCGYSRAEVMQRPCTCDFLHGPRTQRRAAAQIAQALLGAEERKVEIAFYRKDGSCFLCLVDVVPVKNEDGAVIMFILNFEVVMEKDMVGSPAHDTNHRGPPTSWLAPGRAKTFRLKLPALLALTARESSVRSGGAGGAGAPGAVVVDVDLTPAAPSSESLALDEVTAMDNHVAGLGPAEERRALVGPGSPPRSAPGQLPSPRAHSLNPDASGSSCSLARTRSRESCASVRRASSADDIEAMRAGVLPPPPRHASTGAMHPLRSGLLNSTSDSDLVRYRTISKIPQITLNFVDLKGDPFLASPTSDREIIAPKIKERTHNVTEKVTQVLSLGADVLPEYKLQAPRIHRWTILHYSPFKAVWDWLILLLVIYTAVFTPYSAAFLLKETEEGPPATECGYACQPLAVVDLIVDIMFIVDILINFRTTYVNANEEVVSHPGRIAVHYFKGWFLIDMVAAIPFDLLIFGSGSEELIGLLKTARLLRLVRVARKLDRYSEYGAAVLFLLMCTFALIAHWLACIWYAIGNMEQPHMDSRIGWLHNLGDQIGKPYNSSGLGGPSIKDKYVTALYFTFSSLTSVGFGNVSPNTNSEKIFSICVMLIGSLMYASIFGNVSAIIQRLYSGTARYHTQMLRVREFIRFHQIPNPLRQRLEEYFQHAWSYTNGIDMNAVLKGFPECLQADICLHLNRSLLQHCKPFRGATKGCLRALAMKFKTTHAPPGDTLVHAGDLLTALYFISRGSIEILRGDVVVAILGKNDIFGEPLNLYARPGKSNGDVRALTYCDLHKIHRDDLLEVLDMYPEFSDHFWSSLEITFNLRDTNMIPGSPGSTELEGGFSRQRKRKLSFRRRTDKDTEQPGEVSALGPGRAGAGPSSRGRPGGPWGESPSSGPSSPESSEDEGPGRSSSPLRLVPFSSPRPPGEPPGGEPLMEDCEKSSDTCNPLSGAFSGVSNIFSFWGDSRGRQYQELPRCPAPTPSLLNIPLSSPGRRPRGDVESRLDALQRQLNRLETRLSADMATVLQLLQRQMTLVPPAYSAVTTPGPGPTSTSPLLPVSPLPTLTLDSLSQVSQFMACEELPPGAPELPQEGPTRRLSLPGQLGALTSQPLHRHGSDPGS

Cytochrome P450 2C19 = Cytochrome P450 2C19 (Homo sapiens, UniProt P33261); experiment: Inhibition of CYP2C19; type: ADME
Cytochrome P450 2C19, sequence (P33261 whole entry): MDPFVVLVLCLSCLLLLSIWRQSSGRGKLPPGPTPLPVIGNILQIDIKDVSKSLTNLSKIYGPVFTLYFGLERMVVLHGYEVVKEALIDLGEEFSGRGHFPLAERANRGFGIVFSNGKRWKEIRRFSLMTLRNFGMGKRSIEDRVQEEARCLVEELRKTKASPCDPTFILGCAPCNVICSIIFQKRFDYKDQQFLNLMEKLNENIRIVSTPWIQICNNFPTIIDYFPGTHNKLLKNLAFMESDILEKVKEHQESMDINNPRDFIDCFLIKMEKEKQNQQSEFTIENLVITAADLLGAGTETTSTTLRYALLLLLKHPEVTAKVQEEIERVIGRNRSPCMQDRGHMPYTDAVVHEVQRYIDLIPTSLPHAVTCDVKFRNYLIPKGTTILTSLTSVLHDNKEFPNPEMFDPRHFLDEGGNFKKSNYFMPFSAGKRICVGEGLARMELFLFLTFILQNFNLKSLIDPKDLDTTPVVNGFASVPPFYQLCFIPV

Cytochrome P450 2C9 = Cytochrome P450 2C9 (Homo sapiens, UniProt P11712); experiment: Inhibition of CYP2C9; type: ADME
Cytochrome P450 2C9, sequence (P11712 whole entry): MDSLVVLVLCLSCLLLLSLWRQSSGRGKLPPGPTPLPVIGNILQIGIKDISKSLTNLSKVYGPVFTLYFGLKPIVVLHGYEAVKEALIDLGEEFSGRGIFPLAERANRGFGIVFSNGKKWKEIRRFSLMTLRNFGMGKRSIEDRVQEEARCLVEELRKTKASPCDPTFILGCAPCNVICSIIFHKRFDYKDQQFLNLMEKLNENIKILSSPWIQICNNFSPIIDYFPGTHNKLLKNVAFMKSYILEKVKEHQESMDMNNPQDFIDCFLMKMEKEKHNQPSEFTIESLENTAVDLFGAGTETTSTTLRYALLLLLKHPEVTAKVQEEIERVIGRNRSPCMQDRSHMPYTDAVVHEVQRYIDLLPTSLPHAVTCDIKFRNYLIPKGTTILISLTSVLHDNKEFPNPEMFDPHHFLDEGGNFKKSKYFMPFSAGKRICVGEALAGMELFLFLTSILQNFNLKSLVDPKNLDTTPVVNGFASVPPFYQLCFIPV

Cytochrome P450 2D6 = Cytochrome P450 2D6 (Homo sapiens, UniProt P10635); experiment: Inhibition of CYP2D6; type: ADME
Cytochrome P450 2D6, sequence (P10635 whole entry): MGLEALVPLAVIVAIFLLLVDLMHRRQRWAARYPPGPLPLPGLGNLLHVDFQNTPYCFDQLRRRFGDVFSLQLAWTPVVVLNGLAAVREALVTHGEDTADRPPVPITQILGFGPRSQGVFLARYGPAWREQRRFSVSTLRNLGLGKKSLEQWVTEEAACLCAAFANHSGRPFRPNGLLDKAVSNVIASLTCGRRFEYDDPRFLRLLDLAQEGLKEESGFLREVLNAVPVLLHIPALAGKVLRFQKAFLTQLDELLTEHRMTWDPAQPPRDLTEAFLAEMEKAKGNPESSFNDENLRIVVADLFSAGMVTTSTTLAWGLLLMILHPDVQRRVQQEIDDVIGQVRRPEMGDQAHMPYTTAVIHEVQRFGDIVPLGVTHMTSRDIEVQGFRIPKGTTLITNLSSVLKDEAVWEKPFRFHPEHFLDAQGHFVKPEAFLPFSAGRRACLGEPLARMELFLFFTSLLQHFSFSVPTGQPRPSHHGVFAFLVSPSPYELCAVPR

Cytochrome P450 3A4 = Cytochrome P450 3A4 (Homo sapiens, UniProt P08684); experiment: Inhibition of CYP3A4; type: ADME
Cytochrome P450 3A4, sequence (P08684 whole entry): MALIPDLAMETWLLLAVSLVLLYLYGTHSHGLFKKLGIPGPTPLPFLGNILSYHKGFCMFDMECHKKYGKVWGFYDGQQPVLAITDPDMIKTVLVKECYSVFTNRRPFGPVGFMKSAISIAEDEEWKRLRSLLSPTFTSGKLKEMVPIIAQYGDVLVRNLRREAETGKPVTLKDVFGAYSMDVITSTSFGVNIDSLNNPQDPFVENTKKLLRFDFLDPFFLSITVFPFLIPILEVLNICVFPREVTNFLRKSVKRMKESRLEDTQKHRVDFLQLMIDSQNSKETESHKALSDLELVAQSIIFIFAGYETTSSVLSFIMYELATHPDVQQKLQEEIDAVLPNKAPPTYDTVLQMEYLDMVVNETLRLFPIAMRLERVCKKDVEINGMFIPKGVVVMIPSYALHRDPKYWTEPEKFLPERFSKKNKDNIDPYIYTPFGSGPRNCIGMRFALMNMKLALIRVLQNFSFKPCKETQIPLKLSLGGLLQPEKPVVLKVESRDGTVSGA

Liver microsomes [24] = experiment: Metabolic stability in human liver microsomes in presence of NADPH and UDPGA; type: ADME, Microsome; method in brief: as §1
[25] = Inhibition of recombinant HIV1 integrase strand transfer activity
[26] = AUC in rat at 10 mg/kg, po; details: plasma
Homo sapiens = organism: Homo sapiens; experiment: Protein binding in human plasma; details: read-out: PPB (converted)
[27] = Volume of distribution at steady state in dog at 1 mg/kg, iv or 2 mg/kg, po; details: in vivo, read-out: Vdss
[28] = Volume of distribution at steady state in rhesus monkey at 2 mg/kg, iv or 10 mg/kg, po; details: in vivo, read-out: Vdss

Question: For `CN(C)C(=O)C(=O)N(C)[C@H]1CCCCn2c1nc(C(=O)NCc1ccc(F)cc1)c(O)c2=O`, which IC95 [1] is on record?
Answer: Its IC95 is 0.01 µM.

Question: And the IC95 [2]?
Answer: Its IC95 is 0.013 µM.

Question: And the fraction unbound [3]?
Answer: Its fraction unbound is 0.06.

Question: What about the fraction unbound [4] of the same compound?
Answer: The fraction unbound was 0.24.

Question: And the Stability (Liver microsomes [5])?
Answer: Its Stability is 11 µL/min/mg.

Question: And the Stability (Liver)?
Answer: Its Stability is 4 µL/min/mg.

Question: And the F (Canis familiaris [6])?
Answer: Its F is 61%.

Question: What about the bioavailability [7] of the same compound?
Answer: Its bioavailability is 64%.

Question: What about the bioavailability [8] of the same compound?
Answer: Its bioavailability is 31%.

Question: And the clearance [9]?
Answer: Its clearance is 7 mL/min/kg.

Question: And the clearance [10]?
Answer: Its clearance is 8 mL/min/kg.

Question: What about the half-life [11] of the same compound?
Answer: Its half-life is 7.4 h.

Question: And the half-life [12]?
Answer: Its half-life is 2.1 h.

Question: What about the half-life [13] of the same compound?
Answer: The half-life was 2.6 h.

Question: And the AUC (Canis familiaris [14])?
Answer: Its AUC is 31 µM·h.

Question: What about the AUC [15] of the same compound?
Answer: The AUC was 14 µM·h.

Question: What about the Cmax [16] of the same compound?
Answer: The Cmax was 27 µM.

Question: And the Cmax [17]?
Answer: Its Cmax is 25 µM.

Question: And the Cmax [18]?
Answer: The Cmax was 10 µM.

Question: And the Vd [19]?
Answer: Its Vd is 0.7 L/kg.

Question: And the IC50 [20]?
Answer: Its IC50 is over 10 µM.

Question: And the IC50 (DNA polymerase beta)?
Answer: Its IC50 is over 10 µM.

Question: And the IC50 [21]?
Answer: The IC50 was over 10 µM.

Question: What about the IC50 [22] of the same compound?
Answer: The IC50 was over 50 µM.

Question: What about the IC50 [23] of the same compound?
Answer: Its IC50 is over 10 µM.

Question: And the IC50 (Cytochrome P450 2C19)?
Answer: Its IC50 is over 100 µM.

Question: And the IC50 (Cytochrome P450 2C9)?
Answer: Its IC50 is 75 µM.

Question: And the IC50 (Cytochrome P450 2D6)?
Answer: The IC50 was over 100 µM.

Question: And the IC50 (Cytochrome P450 3A4)?
Answer: The IC50 was over 100 µM.

Question: What about the Stability (Liver microsomes [24]) of the same compound?
Answer: Its Stability is 3 µL/min/mg.

Question: What about the IC50 [25] of the same compound?
Answer: Its IC50 is 0.012 µM.

Question: And the AUC [26]?
Answer: Its AUC is 37 µM·h.

Question: And the fraction unbound (Homo sapiens)?
Answer: The fraction unbound was 0.19.

Question: And the Vd [27]?
Answer: The Vd was 0.9 L/kg.

Question: What about the Vd [28] of the same compound?
Answer: Its Vd is 0.7 L/kg.
